In ChEMBL document CHEMBL1156006, “Potent and cellularly active 4-aminoimidazole inhibitors of cyclin-dependent kinase 5/p25 for the treatment of Alzheimer's disease” (Bioorg Med Chem Lett, 2009):

Experiments:
[1] = Selectivity ratio, IC50 for CDK2/cyclin E over IC50 for CDK5/p25
[2] = biological target: T1, Cyclin-dependent kinase 5/CDK5 activator 1 (Homo sapiens, UniProt Q00535); assay: Inhibition of CDK5/p25 by scintillation proximity assay; type: protein-complex assay
[3] = Plasma concentration in MDR1A/1B knockout mouse at 2 mg/kg, sc after 1 hr; type: ADME, organism-based; design: dose 2 mg/kg, route subcutaneous
[4] = biological target: T1, Cyclin-dependent kinase 5/CDK5 activator 1; assay: Inhibition of human CDK5/p25 expressed in CHO cells after 2 hrs by whole cell assay; type: cell-based
Summary of the method: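 The cell line carries doxycycline-regulated CDK5, p25 and tau transgenes and was kept uninduced in doxycycline medium. Expression was induced by removing doxycycline for 24 h. Cells were then treated with compound for 2 h and lysed. Phosphorylated tau was measured in detergent-soluble extracts by AlphaLISA.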

[5] = Ratio of drug level from brain to plasma in FV/B mouse at 2 mg/kg, sc after 1 hr
[6] = Ratio of drug level from brain to plasma in MDR1A/1B knockout mouse at 2 mg/kg, sc after 1 hr
[7] = Drug level in FV/B mouse brain at 2 mg/kg, sc after 1 hr; type: ADME, organism-based; design: dose 2 mg/kg, route subcutaneous; conditions: read-out: Drug uptake
[8] = Drug level in MDR1A/1B knockout mouse brain at 2 mg/kg, sc after 1 hr; type: ADME, organism-based; design: dose 2 mg/kg, route subcutaneous; conditions: read-out: Drug uptake
[9] = Plasma concentration in FV/B mouse at 2 mg/kg, sc after 1 hr; type: ADME, organism-based; design: dose 2 mg/kg, route subcutaneous
[10] = Apparent permeability from apical to basolateral side in human Caco-2 cells
[11] = Apparent permeability from basolateral to apical side in human Caco-2 cells
[12] = Selectivity ratio, IC50 for human CDK5/p25 by whole cell assay over IC50 for CDK5/p25
[13] = biological target: Glycogen synthase kinase-3 beta (Homo sapiens) (UniProt P49841); assay: Inhibition of GSK3-beta at 10 uM by scintillation proximity assay
Summary of the method: (§1)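 Single-concentration profiling by scintillation proximity assay across a 20-kinase panel, including AMPK, GSK3b, MAPK1 and PHK. Compound was tested at 10, with ATP at the Km of each kinase.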

[14] = Inhibition of PHK at 10 uM by scintillation proximity assay
Summary of the method: as §1

[15] = Inhibition of AMPK at 10 uM by scintillation proximity assay
Summary of the method: as §1

[16] = biological target: Dual specificity protein kinase CLK1 (Homo sapiens) (UniProt P49759); assay: Inhibition of CLK1 at 10 uM by scintillation proximity assay
[17] = biological target: T2, Cyclin-dependent kinase 2/cyclin A (Homo sapiens) (UniProt P24941+P20248+P78396); assay: Inhibition of CDK2/cyclin A at 10 uM by scintillation proximity assay; type: protein-complex assay
[18] = biological target: Glycogen synthase kinase-3 beta (Homo sapiens) (UniProt P49841); assay: Inhibition of GSK3-beta at 1 uM by scintillation proximity assay
[19] = biological target: Dual specificity protein kinase CLK1 (Homo sapiens) (UniProt P49759); assay: Inhibition of CLK1 at 1 uM by scintillation proximity assay
[20] = biological target: Mitogen-activated protein kinase 1 (Homo sapiens) (UniProt P28482); assay: Inhibition of MAPK1/ERK2 at 1 uM by scintillation proximity assay
[21] = biological target: Casein kinase I isoform delta (Homo sapiens) (UniProt P48730); assay: Inhibition of CK1delta at 10 uM by scintillation proximity assay
[22] = biological target: Casein kinase I isoform delta (Homo sapiens) (UniProt P48730); assay: Inhibition of CK1delta at 1 uM by scintillation proximity assay
[23] = biological target: T2, Cyclin-dependent kinase 2/cyclin A (Homo sapiens); assay: Inhibition of CDK2/cyclin A at 1 uM by scintillation proximity assay; type: protein-complex assay
[24] = biological target: Mitogen-activated protein kinase 1 (Homo sapiens) (UniProt P28482); assay: Inhibition of MAPK1/ERK2 at 10 uM by scintillation proximity assay
Summary of the method: as §1

T1 sequence (Q00535 whole entry): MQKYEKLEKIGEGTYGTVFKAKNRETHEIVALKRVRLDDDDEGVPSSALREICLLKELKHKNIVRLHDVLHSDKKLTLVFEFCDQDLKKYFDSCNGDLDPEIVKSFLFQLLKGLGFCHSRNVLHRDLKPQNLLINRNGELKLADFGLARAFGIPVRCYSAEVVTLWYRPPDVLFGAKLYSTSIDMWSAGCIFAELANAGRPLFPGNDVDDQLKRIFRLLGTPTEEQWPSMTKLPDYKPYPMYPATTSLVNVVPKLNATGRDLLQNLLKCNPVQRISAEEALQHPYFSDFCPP
T1 sequence (Q15078 whole entry, further chain): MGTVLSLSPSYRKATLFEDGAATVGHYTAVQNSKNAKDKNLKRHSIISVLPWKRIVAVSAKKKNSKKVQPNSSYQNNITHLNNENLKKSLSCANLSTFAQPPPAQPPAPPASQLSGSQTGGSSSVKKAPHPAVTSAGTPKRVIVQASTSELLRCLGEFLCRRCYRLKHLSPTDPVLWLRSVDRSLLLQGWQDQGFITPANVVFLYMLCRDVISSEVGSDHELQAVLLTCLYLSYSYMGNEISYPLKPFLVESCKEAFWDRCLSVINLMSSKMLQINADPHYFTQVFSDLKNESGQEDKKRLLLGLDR
Chain of Glycogen synthase kinase-3 beta (Homo sapiens) (P49841 whole entry, looked up): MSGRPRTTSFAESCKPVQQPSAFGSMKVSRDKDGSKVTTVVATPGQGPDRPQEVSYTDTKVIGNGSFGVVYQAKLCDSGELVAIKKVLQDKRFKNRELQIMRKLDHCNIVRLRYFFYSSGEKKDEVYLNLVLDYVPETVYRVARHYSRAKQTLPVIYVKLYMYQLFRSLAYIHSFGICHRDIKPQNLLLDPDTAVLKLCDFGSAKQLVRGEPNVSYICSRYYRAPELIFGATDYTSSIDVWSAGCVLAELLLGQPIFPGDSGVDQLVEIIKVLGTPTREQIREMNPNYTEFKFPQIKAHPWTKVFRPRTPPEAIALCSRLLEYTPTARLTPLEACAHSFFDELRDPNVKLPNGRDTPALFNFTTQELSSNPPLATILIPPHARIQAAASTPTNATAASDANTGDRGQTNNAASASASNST
Chain of Mitogen-activated protein kinase 1 (Homo sapiens) (P28482 whole entry, canonical isoform): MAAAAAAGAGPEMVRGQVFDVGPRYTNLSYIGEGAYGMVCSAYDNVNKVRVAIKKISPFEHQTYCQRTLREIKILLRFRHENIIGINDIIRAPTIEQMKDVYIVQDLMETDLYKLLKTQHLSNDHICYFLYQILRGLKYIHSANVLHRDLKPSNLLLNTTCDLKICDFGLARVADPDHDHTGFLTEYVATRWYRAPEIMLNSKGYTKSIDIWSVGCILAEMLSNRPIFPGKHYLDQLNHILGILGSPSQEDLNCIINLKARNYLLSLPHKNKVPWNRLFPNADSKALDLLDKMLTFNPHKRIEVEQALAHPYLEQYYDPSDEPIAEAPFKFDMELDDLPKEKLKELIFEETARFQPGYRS
Chain of Casein kinase I isoform delta (Homo sapiens) (P48730 whole entry, looked up, canonical isoform): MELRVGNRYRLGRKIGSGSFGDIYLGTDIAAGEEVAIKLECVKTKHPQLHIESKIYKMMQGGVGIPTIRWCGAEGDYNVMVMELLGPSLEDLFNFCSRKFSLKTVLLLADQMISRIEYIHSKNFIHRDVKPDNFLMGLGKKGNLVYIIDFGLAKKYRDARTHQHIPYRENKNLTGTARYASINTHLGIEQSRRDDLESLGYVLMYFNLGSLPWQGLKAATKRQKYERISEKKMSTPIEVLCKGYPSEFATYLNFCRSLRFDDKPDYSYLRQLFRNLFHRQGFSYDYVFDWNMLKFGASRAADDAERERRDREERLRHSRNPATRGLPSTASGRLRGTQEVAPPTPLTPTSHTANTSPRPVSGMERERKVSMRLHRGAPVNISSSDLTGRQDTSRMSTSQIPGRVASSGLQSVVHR
Chain of Dual specificity protein kinase CLK1 (Homo sapiens) (P49759 whole entry, looked up): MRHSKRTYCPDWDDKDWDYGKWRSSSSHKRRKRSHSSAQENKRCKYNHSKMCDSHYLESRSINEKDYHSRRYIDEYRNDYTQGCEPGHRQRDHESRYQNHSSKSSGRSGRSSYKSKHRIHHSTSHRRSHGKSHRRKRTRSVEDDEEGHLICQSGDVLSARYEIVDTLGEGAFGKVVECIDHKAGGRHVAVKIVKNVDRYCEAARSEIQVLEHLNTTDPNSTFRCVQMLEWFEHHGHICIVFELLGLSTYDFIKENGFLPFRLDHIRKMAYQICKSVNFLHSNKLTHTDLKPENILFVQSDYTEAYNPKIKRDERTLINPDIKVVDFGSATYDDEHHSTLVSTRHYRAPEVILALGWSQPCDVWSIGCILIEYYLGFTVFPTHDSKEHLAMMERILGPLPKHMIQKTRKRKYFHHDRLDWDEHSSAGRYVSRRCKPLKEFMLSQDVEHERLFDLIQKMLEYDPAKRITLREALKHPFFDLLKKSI

SMILES	Ratio IC50 [1]	IC50 [2]	further results
Cc1cccc(C(=O)N[C@H]2C[C@@H](n3cnc(NC(=O)Cc4cccc5ccccc45)c3)C2)n1	–	6 nM	concentration at 1 h [3]: 336 ng/mL; IC50 [4]: 230 nM; Kp at 1 h [5]: 0.12; Kp at 1 h [6]: 1.1; concentration at 1 h [7]: 34 ng/g; concentration at 1 h [8]: 383 ng/g; concentration at 1 h [9]: 280 ng/mL
COc1ccc(CC(=O)Nc2cn(Cc3ccccc3)cn2)cc1	–	8640 nM	–
COc1ccc(CC(=O)Nc2cn([C@H]3C[C@@H](C(=O)OC)C3)cn2)cc1	0.7	145 nM	–
COc1ccc(CC(=O)Nc2cn(C3CCCCC3)cn2)cc1	–	748 nM	–
COc1ccc(CC(=O)Nc2cn([C@H]3C[C@H](O)C3)cn2)cc1	0.7	1090 nM	–
O=C(Cc1ccccc1)Nc1cn(C2CCC2)cn1	–	500 nM	–
COc1ccc(CC(=O)Nc2cn([C@H]3C[C@H](C(=O)OC)C3)cn2)cc1	0.2	4380 nM	–
COc1ccc(CC(=O)Nc2cn([C@H]3C[C@@H](NS(C)(=O)=O)C3)cn2)cc1	6	178 nM	–
CC(=O)N(C)[C@H]1C[C@@H](n2cnc(NC(=O)Cc3cccc4ccccc34)c2)C1	15	107 nM	–
COc1ccc(CC(=O)Nc2cn(C3CC3)cn2)cc1	–	814 nM	–
NC(=O)[C@H]1C[C@@H](n2cnc(NC(=O)Cc3cccc4ccccc34)c2)C1	2	391 nM	–
COc1ccc(CC(=O)Nc2cn(C3CCCC3)cn2)cc1	–	154 nM	–
COc1ccc(CC(=O)Nc2cn(C)cn2)cc1	–	> 10000 nM	–
COc1ccc(CC(=O)Nc2cn(C3CCC3)cn2)cc1	–	145 nM	inhibition [13]: 34%; inhibition [14]: 32%; inhibition [15]: 48%
COc1ccc(CC(=O)Nc2cn(C(C)C)cn2)cc1	–	425 nM	–

Second part, led by results:

Ratio IC50 [1]	IC50 [2]	SMILES	further results
11	28 nM	O=C(Cc1cccc2ccccc12)Nc1cn([C@H]2C[C@@H](NC(=O)c3ccncc3)C2)cn1	–
–	46 nM	O=C(Cc1cccc2ccccc12)Nc1cn(C2CCC2)cn1	–
20	14 nM	O=C(Cc1cccc2ccccc12)Nc1cn([C@H]2C[C@@H](NC(=O)c3ccccn3)C2)cn1	IC50 [4]: 1300 nM; Papp A→B [10]: 26 ×10⁻⁶ cm/s; Papp B→A [11]: 21 ×10⁻⁶ cm/s
15	46 nM	O=C(Cc1cccc2ccccc12)Nc1cn([C@H]2C[C@@H](NC(=O)c3cccnc3)C2)cn1	IC50 [4]: > 30000 nM
17	8 nM	CC(=O)N[C@H]1C[C@@H](n2cnc(NC(=O)Cc3cccc4ccccc34)c2)C1	IC50 [4]: > 30000 nM; Papp A→B [10]: 1.5 ×10⁻⁶ cm/s; Papp B→A [11]: 17.5 ×10⁻⁶ cm/s
1.5	64 nM	O=C(Cc1ccccc1)Nc1ncc(C2CCC2)s1	–
34	6 nM	O=C(Cc1cccc2ccccc12)Nc1cn([C@H]2C[C@@H](NC(=O)c3cccc(Cl)n3)C2)cn1	IC50 [4]: 673 nM; Ratio IC50 [12]: 100
0.7	95 nM	COc1ccc(CC(=O)Nc2cn([C@H]3C[C@@H](O)C3)cn2)cc1	–
7	9 nM	COc1ccc(CC(=O)Nc2cn([C@H]3C[C@@H](NC(C)=O)C3)cn2)cc1	inhibition [16]: 92%; inhibition [13]: 100%; inhibition [17]: 101%; inhibition [18]: 94%; inhibition [19]: 55%; inhibition [20]: 47%; inhibition [21]: 39%; inhibition [22]: 7%; inhibition [23]: 94%; inhibition [24]: 89%
